Measured values reported in the EternaBench riboswitch data.

Test system: MS2 coat protein
Experiment: apparent Kd, MS2 coat protein; higher = weaker binding; RNA-MaP array; FMN 200 µM where present
Method in brief: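 On Illumina sequencing-chip clusters, designs were transcribed by stalled E. coli RNA polymerase and titrated with SNAP-549-labelled MS2 coat protein (0.7 or 1.5 nM, doubling to 3 µM), without and then with constant ligand, in 100 mM Tris-HCl pH 7.5, 80 mM KCl, 4 mM MgCl2, BSA, DTT, yeast tRNA and Tween-20. Apparent Kd is the median of filtered per-cluster curve fits to green signal normalised to red-channel RNA signal and control-cluster median Fmax.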

[1] = designed as: ON switch for flavin mononucleotide, no ligand
[2] = ligand present: flavin mononucleotide, designed as: ON switch for flavin mononucleotide
[3] = designed as: OFF switch for flavin mononucleotide, no ligand
[4] = ligand present: flavin mononucleotide, designed as: OFF switch for flavin mononucleotide

Sequence | apparent Kd [1] [nM] | apparent Kd [2] [nM] | apparent Kd [3] [nM] | apparent Kd [4] [nM]
UUGGACUACGUAGGAUAUGUAGGAUAUUCCUACAUGAGGAUCACCCAUGUUAGCAUGGAAGAAGGACAGAAGGACGUGGUCCAU | 1360 | 15.8 | – | –
AGUAACAUACUCAACAUGAGGAUCACCCAUGUACUCUCUUGUAAGGAUAUACAUUCGUAUUGAUAGUAGAAGGUACCAAUUAAG | 53.5 | 57.4 | – | –
AUCAAUCAUGUAGGAUAUGCGUGGCGAAGCUAUGCAGAAGGACAUGAGGAUCACCCAUGUCUUUCUGUCUGCGGACGGACAGGA | – | – | 19.2 | 55.7
AAAAGGUGAGGAUAUACAUGAGGAUCACCCAUGUAGAAAGGAAGUGUAAAAAAAAAGUGUAGAAGGCAUCAUGA | – | – | 58.7 | 60.6
UCGGCGCGAGGAUAUACGUUUGCGCGUUUUCGUUUUUGCGUACAUGAGGAUCACCCAUGUAGAAGGCGCGCCGC | – | – | 12.8 | 18
GCGUCAGAAUUAAUUGUGACAGACAGAAGGCAAUAGUUCAUGUCAGACAUGAGGAUCACCCAUGUUGAGGAUAUGUAUUUACUC | – | – | 7.54 | 8.35
UUGGACGUCGUAGGAUAAGUAGGAUAUUCCUACAUGAGGAUCACCCAUGUUGACAUGGAAGAAGGACAGAAGGACGAUGUCCAU | 96.2 | 4.48 | – | –
CCUCAUUGGCAGGAUAUCAGCACUAACGUGGUAUGAGAAGGGUCGACAUGAGGAUCACCCAUGUCAAUUGUCUG | – | – | 31.2 | 122
UUACUGCGAGGAUAUGCGAUCCAGACCAUGAUGUAAUUCCGACAUGAGGAUCACCCAUGUAGAAGGUGCAGUGG | – | – | 22.4 | 27.1
GGUGGACAUGAGGAUCACCCAUGUGAGGAUAUCGGCCGGUGCGUGGUGGCUGGCGUCUCGAGAAGGCACAUAGU | – | – | 92.1 | 166
UAAUCUCAGAUAGGAUAUAUAGGAUAACUUAAGACCGAACAUGAGGAUCACCCAUGUGAUUAUUCGUAGAAGGAUCAAUGACCC | 119 | 119 | – | –
CGAUAGGACAGAGGAUAUACGUGCUAGAGAUACUAGCAAAAUUACAACACAUGAGGAUCACCCAUGUAGAAGGCUGUCCUAUCG | – | – | 5.04 | 6.21
GGUCCAUCAUGAGGAUAUGGCACCUUAUUGGUGCCAGAAGGCAUGUCUAUAGACAUGAGGAUCACCCAUGUGAUAAAUUGGACC | 523 | 49.9 | – | –
UUUAUGUGAGGAUAUCAGUAGUAAAAAAAUAAAAUUACUACUGAGAAGGCACAUGAGGAUCACCCAUGUACUUC | – | – | 40.2 | 30.5
AAAAGACAUGAGGAUCACCCAUGUAAAAACAUGAGAGGAUAUCAUCUGACUUCGGUCAGAUGAGAAGGCUCAUGUC | 48.7 | 26.9 | – | –
CUGUUAUAGGUCCAGAAUUACAACAUGAGGAUCACCCAUGUGCAGGAUAUCGGGUUGAUAGGCGACGAGAAGGGCAUAGUCACG | – | – | 76.5 | 79.2
AAUAACAGAGGAUAUACUGUUUUAUGUGUUUGUUAUUUUGAACAUGAGGAUCACCCAUGUAGAAGGCUGAAUGA | – | – | 28.9 | 29.7
UACAUAAAUGAAGGAUAUCGAUAUCCAACAUGAGGAUCACCCAUGUUGAGGAUCACCCAUGUAAAUGAGAAGGUUAACAUAACU | 70.5 | 73.5 | – | –
GACUGCAUGUAAGGAUAUCGACUGGAUAACAGUCGAGAAGGUACAUGAGGAUCACCCAUGUAAUAAGAUCAAUAAUAAGCAGUC | – | – | 14.4 | 31.3
AACUGACAUGAGGAUCACCCAUGUCAGGAUAUGACAUCGAAAAUAAAAUAAAUCGUUGUCAGAAGGGACAUGGG | – | – | 21.4 | 19.3
GGACGACACAUCUACAUGAGGAUCACCCAUGUCGAAAGACAUGAGGAUAUGCAUCCUAAUUGGAUGCAGAAGGCAUGGUCGUCC | 1210 | 70.3 | – | –
UCGAUAAGGAGAGGAUAUGGACAUGAGGAUCACCCAUGUACAUGGGAAUAUAUACUGAAUUUUUACUAGAAGGCUUACAUAAAU | – | – | 14.7 | 12.4
UGUAUUAAUGGAGGAUAUCGAUAUCAAACAUGAGGAUCACCCAUGUUGAGGAUCACCCAUGUCCACGAGAAGGCUGGCGUACGU | 16.6 | 18.1 | – | –
GAGUCACUAUUAGAACCGAUACGAACAUGAGGAUCACCCAUGUAGGAUAUGCUAAAAGUUGUGUUGCAGAAGGACAUUUAUCGC | – | – | 9.81 | 9.06

Sequence | apparent Kd [1] [nM] | apparent Kd [2] [nM] | apparent Kd [3] [nM] | apparent Kd [4] [nM]
AAAAAACAUGAGGAUCACCCAUGUGAGGAUAUCCUGGUUGAAAAAAAAAAAACAACCAGGAGAAGGCACAAAAA | – | – | 88.4 | 132
CAUCAAAGAAUACCAGGGCAUUAAUGAGAAGGCCAACCACAUGAGGAUCACCCAUGUACGGGAGUGGAGGAUAUCAGUGGGCCG | 52.5 | 6.43 | – | –
CCUAGAUAGGGAGGAUAUCACAACCAUCCCGGCGAUCCAACUACAUGAGGAUCACCCAUGUGGUGUGAGAAGGCCCAGUAAUAG | – | – | 143 | 78.6
GGGAUCAUCGGAGGAUAUCAUGUAGAUACAUGAGGAUCACCCAUGUCGAUGGAGACAUCGGAGAUUGAGAAGGCCGAUGAUCCG | 741 | 28.9 | – | –
AGAUUUUUACAUGAGGAUCACCCAUGUUAAUAGGUGUUUGUCAGAAGGCAUUAUGAGAGAAUUAAUGAGGAUAUGAAGUUUCAU | 40.4 | 27.8 | – | –
GUCAGGUGAGGAUAUACGCGGCUGACGAAACGUUAUACCGAGUAGAAGGCACAUGAGGAUCACCCAUGUUCGGG | – | – | 109 | 59.6
GACGAAUAGCUAGGAUAUCGUAAAUCAUUGGUAGUCUCUAUUCACAUGAGGAUCACCCAUGUAAUCGAGAAGGAGCACUCGUUC | – | – | 80.4 | 240
GGACGUCAGAUUAACAUGAGGAUCACCCAUGUCUUUUGACAUGAGGAUAUGCAACGUAAUUCGUUGCAGAAGGCAUGGACGUCC | 1010 | 89.8 | – | –
UGUCGAAGCAGAGGAUAUUACAUGAGGAUCACCCAUGUAUGAACCAAUAGCUGGAAACAGCAAUGUAAGAAGGCUGCUCCGACA | – | – | 11.8 | 138
GGGUACAUCGGAGGAUAUCAUGUAAAUACAUGAGGAUCACCCAUGUCGAUGGAGACAUCGGAGAUUGAGAAGGCCGAUGAACCG | 165 | 8.52 | – | –
UAAAAUCAUGUAGGAUAUGCGUGGCGAAGCUAUGCAGAAGGACAUGAGGAUCACCCAUGUCUUAGCUAGCGUACUAGCUUAAAG | – | – | 12.9 | 49.7
ACGAGGGUUACAGGAUAUGAAGCUAAAACGGCGUUAGAAGGGUAUACAGAGUUACAUGAGGAUCACCCAUGUUGUGACUUCGAA | – | – | 33.6 | 41
AAAAGUCGAGGAUAUGCAAAAUGAUUGCGAAAGCAAUCAAAACAUGAGGAUCACCCAUGUAGAAGGCGACAAAA | – | – | 21.3 | 13.9
AAACACGGACAUGAGGAUCACCCAUGUGGCGAAAGCCUUGGGAGAAGGCCGAUUGCAAAGCAAUCGGAGGAUAUUCGUACCGUG | 237 | 13.8 | – | –
AAGCGAGGGACAGGAUAUGCGGCAAAACUUUCCGCAGAAGGGUCGACAUGAGGAUCACCCAUGUCCUUACGCUCCAAGUAGAGG | 189 | 277 | – | –
GUGUAGAUAGGAUAUGCAUGAGUCUAGCGAAGCUAGGCUCUACAUGAGGAUCACCCAUGUAGAAGGGUCUACAC | – | – | 20.6 | 17.2
UUGGACGUCGUAGGAUAUGUAGGAUAUUCCAACAUGAGGAUCACCCAUGUUGACAUGGAAGAAGGACAGAAGGACGAUGUCCAU | 4.28 | 3.63 | – | –
UAAACACCCUCAUGUACCUGAGGACAUGAGGAUCACCCAUGUGAGGAUAUAGCCAUUAAAUCUAACUAGAAGGUAUAGGAAAUC | – | – | 772 | 612
GGAGUACAUGAGGAUCACCCAUGUUGGAACAAAGUAGGAUAUGUACAAUAUUAAAUAAAAACAGAAGGACUAAGAA | 47.4 | 30.8 | – | –
UUAUUAGCAGGAUAUAUCCGGGAUAACAUGAGGAUCACCCAUGUGACCGCUUGAUAUCCUAUAGAAGGGCUUUAUU | – | – | 19.9 | 31.4
AUGUUACAUGAGGAUCACCCAUGUGAGGAUAUGUGUACUGGUAAAAAAGUGUUUGGCCACAGAAGGCAUUUGGG | – | – | 50.4 | 148
UGUCGGACCAGAGGAUAUUACAUGAGGAUCACCCAUGUAUGAACCAAUAGCUGGAAACAGCAAUGUAAGAAGGCUGCUCCGACA | – | – | 9.74 | 105
AUAAUGUGAGGAUAUCAGUAAGAAUGCUUCGGCAUUCUUACUGAGAAGGCACAUGAGGAUCACCCAUGUGAUUA | – | – | 201 | 964
AACAAGAGGAUCACCCAUGUAACAUGAGGAUCACCCAUGUUUAAGGAUAUGUACAUGAUACAUGUACAGAAGGUGGAUUGGACU | – | – | 26.2 | 27.2
